Experimental data published in ChEMBL document CHEMBL1127432, “Synthesis, in vitro biological stability, and anti-HIV activity of 5-halo-6-alkoxy(or azido)-5,6-dihydro-3'-azido-3'-deoxythymidine diastereomers as potential prodrugs to 3'-azido-3'-deoxythymidine (AZT)” (J Med Chem, 1994).

Tests used:
Mus musculus [1] = species on record: Mus musculus; experiment: In vitro percent of 3''-azido-3''-deoxythymidine (AZT) formed upon incubation with mouse blood for 10 min at 37 degree C; assay type: functional
Method in brief: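 Heparinized mouse blood from cardiac puncture mixed 1:1 by volume with compound (1 mg/mL stock in water). Incubated 10 min at 37 °C, quenched with ice-cold methanol, 10 min on ice, then centrifuged. Supernatant dried under N2 and redissolved in methanol; AZT quantified by HPLC-UV at 230/265 nm.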

Mus musculus [2] = species on record: Mus musculus; experiment: In vitro percent of 3''-azido-3''-deoxythymidine (AZT) formed upon incubation with mouse liver homogenate for 30 min at 37 degree C; assay type: functional
Method in brief: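 Livers of three Balb/c mice homogenized in 0.1 M Tris pH 8.2, spun at 49000g for 2 h at 4 °C; supernatant (soluble enzyme fraction) used. Compound (1 mg/mL stock) incubated with the fraction 30 min at 37 °C, mixed with equal volume methanol, centrifuged. Supernatant dried and redissolved; AZT quantified by HPLC, UV 230 and 265 nm.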

[3] = molecular target: Thymidine phosphorylase (Escherichia coli K-12) (UniProt P07650); experiment: In vitro percent of phosphorolysis after incubation with Escherichia coli thymidine phosphorylase for 10 min at 37 degree C; assay type: functional
Thymidine phosphorylase (Escherichia coli K-12), sequence (P07650 whole entry, looked up): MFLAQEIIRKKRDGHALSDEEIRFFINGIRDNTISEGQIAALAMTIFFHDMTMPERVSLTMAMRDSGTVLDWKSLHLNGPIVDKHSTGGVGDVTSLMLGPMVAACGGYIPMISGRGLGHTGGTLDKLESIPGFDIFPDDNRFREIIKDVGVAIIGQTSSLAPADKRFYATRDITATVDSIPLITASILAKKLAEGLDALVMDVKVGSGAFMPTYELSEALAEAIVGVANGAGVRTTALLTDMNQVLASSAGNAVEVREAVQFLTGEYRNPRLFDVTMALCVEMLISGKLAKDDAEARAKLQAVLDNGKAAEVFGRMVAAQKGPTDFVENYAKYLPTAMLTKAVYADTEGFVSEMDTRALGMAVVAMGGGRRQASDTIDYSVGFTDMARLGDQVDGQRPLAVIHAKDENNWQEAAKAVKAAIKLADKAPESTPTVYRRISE
Method in brief: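 E. coli thymidine phosphorylase diluted in 10 mM Tris-HCl pH 7.3 with EDTA, plus 100 mM KH2PO4 pH 7.1 (stock), prewarmed to 37 °C. Substrate added, 10 min at 37 °C, stopped with ice-cold methanol, spun. HPLC-UV at 230 nm tracked substrate loss or appearance of base. Thymidine used as control substrate; each run at least twice.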

[4] = Regeneration of the 5,6-Olefinic bond was measured as percent of 3''-azido-3''-deoxythymidine (AZT) formed upon incubation with Glutathione for 30 min at 37 degree C; assay type: functional
Method in brief: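 Compound incubated with reduced glutathione at a compound:GSH mole ratio of 1:2 (1:5 for some analogs) in phosphate buffer pH 7.4 at 37 °C, for times up to 24 h. AZT formed quantified by HPLC, UV 230 nm (dihydro compound) and 265 nm (AZT), water:methanol 7:3 eluent.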

CCRF-CEM [5] = experiment: Inhibitory concentration (cytotoxic activity) which results in a 50% survival of […]; assay type: functional, cell-based; conditions: Homo sapiens
Method in brief: (§1)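 Cytotoxicity run in the NCI AIDS screening program on CEM T4 lymphocytes alongside the anti-HIV test. IC50 = drug concentration giving 50% survival of uninfected untreated control cells. AZT control tested concurrently.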

[6] = Therapeutic index of IC50 to EC50; conditions: read-out: TI
Method in brief: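 TI = IC50/EC50, both from the NCI CEM cell screen. IC50 is the drug concentration giving 50% survival of uninfected untreated controls. EC50 is the concentration giving 50% survival of HIV-1-infected cells relative to uninfected untreated controls.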

[7] = molecular target: Human immunodeficiency virus 1 (Human immunodeficiency virus 1, UniProt Q72547); experiment: Effective concentration (in vitro anti-HIV activity ) which produces a 50% survival of HIV-1-infected CEM cells relative to uninfected untreated controls; Inactive; assay type: functional, cell-based; conditions: ccrf-cem
Method in brief: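 HIV-1-infected CEM (T4 lymphocyte) cells given small amounts of virus, allowing one complete replication cycle to cause cell killing. Read-out: protection from cytolysis (cell survival) relative to uninfected untreated controls. EC50 is the drug concentration giving 50% survival of infected cells. AZT-treated positive control run concurrently under identical conditions. Run through the NCI Developmental Therapeutics Program AIDS antiviral screen.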

[8] = Effective concentration in vitro against HIV-1-infected CEM cells relative to uninfected untreated controls; conditions: ccrf-cem
CCRF-CEM [9] = experiment: Inhibitory concentration (cytotoxic activity) which results in a 50% survival of […]; ND=Not determined; assay type: functional, cell-based; conditions: Homo sapiens; method in brief: as §1

Row | Compound | AZT formation (Mus musculus [1]) [%] | AZT formation (Mus musculus [2]) [%] | Phosphorolysis [3] [%] | AZT formation [4] [%] | IC50 (CCRF-CEM [5]) [µM] | selectivity ratio [6] | EC50 [7] | further results
1 | CO[C@H]1N(C2CC(N=[N+]=[N-])C(CO)O2)C(=O)NC(=O)[C@@]1(C)Cl (some centres not stated) | 0 | 0 | 0 | 0 | – | – | – | –
2 | CCCCCCCCO[C@H]1N(C2CC(N=[N+]=[N-])C(CO)O2)C(=O)NC(=O)[C@]1(C)Br (some centres not stated) | – | – | – | – | 12.4 | 14 | – | –
3 | CC1(Cl)C(=O)NC(=O)N([C@H]2C[C@H](N=[N+]=[N-])[C@@H](CO)O2)C1N=[N+]=[N-] (some centres not stated) | – | – | – | – | 350 | 235 | – | –
4 | CO[C@H]1N(C2CC(N=[N+]=[N-])C(CO)O2)C(=O)NC(=O)[C@]1(C)I (some centres not stated) | 100 | 79 | 0 | 100 | 18.7 | 5900 | – | –
5 | CCO[C@@H]1N(C2CC(N=[N+]=[N-])C(CO)O2)C(=O)NC(=O)[C@@]1(C)Cl (some centres not stated) | – | – | – | – | > 200 | – | Not Active | –
6 | CCO[C@H]1N(C2CC(N=[N+]=[N-])C(CO)O2)C(=O)NC(=O)[C@]1(C)Br (some centres not stated) | – | – | 0 | 100 | 18.5 | 2740 | – | –
7 | Cc1cn([C@H]2C[C@H](N=[N+]=[N-])[C@@H](CO)O2)c(=O)[nH]c1=O [ZIDOVUDINE] | – | – | 0 | – | – | > 10000 | – | EC50 [8]: 0.003 µM
8 | CCCCCCCCO[C@H]1N(C2CC(N=[N+]=[N-])C(CO)O2)C(=O)NC(=O)[C@]1(C)Cl (some centres not stated) | – | – | – | – | – | – | Not Active | IC50 (CCRF-CEM [9]): 37.5 µM
9 | CCCCCCCCCCCCCCCCO[C@H]1N(C2CC(N=[N+]=[N-])C(CO)O2)C(=O)NC(=O)[C@]1(C)Cl (some centres not stated) | – | – | – | – | 31 | – | Not Active | –
10 | CC(C)O[C@H]1N(C2CC(N=[N+]=[N-])C(CO)O2)C(=O)NC(=O)[C@]1(C)Br (some centres not stated) | – | – | – | – | > 200 | 35 | – | –
11 | CO[C@H]1N(C2CC(N=[N+]=[N-])C(CO)O2)C(=O)NC(=O)[C@]1(C)Cl (some centres not stated) | 0 | 0 | 0 | 0 | – | – | – | –
12 | CO[C@@H]1N(C2CC(N=[N+]=[N-])C(CO)O2)C(=O)NC(=O)[C@@]1(C)Br (some centres not stated) | 88 | 44 | 0 | 77 | 42.5 | 152 | – | –
13 | CC1(Br)C(=O)NC(=O)N([C@H]2C[C@H](N=[N+]=[N-])[C@@H](CO)O2)C1N=[N+]=[N-] (some centres not stated) | – | – | – | – | 176 | < 1 | – | –
14 | CCO[C@@H]1N(C2CC(N=[N+]=[N-])C(CO)O2)C(=O)NC(=O)[C@@]1(C)Br (some centres not stated) | – | – | 0 | 85 | 22.2 | 937 | – | –
15 | CO[C@H]1N(C2CC(N=[N+]=[N-])C(CO)O2)C(=O)NC(=O)[C@]1(C)Br (some centres not stated) | 59 | 26 | 0 | 80 | 17.2 | 5260 | – | –
16 | CO[C@@H]1N(C2CC(N=[N+]=[N-])C(CO)O2)C(=O)NC(=O)[C@@]1(C)Cl (some centres not stated) | 0 | 0 | 0 | 0 | – | – | – | –
17 | CCO[C@H]1N(C2CC(N=[N+]=[N-])C(CO)O2)C(=O)NC(=O)[C@@]1(C)Cl (some centres not stated) | – | – | – | – | > 200 | – | Not Active | –
18 | Cc1cn([C@H]2C[C@H](O)[C@@H](CO)O2)c(=O)[nH]c1=O | – | – | 72 | – | – | – | – | –
19 | CCO[C@H]1N(C2CC(N=[N+]=[N-])C(CO)O2)C(=O)NC(=O)[C@]1(C)Cl (some centres not stated) | – | – | – | – | – | – | Not Active | IC50 (CCRF-CEM [9]): > 200 µM
20 | CO[C@H]1N([C@H]2C[C@H](N=[N+]=[N-])[C@@H](CO)O2)C(=O)NC(=O)C1(C)Cl (some centres not stated) | – | – | – | – | > 890 | 155 | – | –
21 | CO[C@@H]1N(C2CC(N=[N+]=[N-])C(CO)O2)C(=O)NC(=O)[C@@]1(C)I (some centres not stated) | 100 | 96 | 0 | 100 | 6.42 | 1250 | – | –
22 | CC(C)O[C@H]1N(C2CC(N=[N+]=[N-])C(CO)O2)C(=O)NC(=O)[C@]1(C)Cl (some centres not stated) | – | – | – | – | > 200 | – | Not Active | –
23 | CCCCCCCCCCCCCCCCO[C@H]1N(C2CC(N=[N+]=[N-])C(CO)O2)C(=O)NC(=O)[C@]1(C)Br (some centres not stated) | – | – | – | – | 11 | – | Not Active | –
